# Assay results of several laboratories.
SMILES,tested on,test,system,conditions,measurement,value
CCC(=CCc1c(O)cc2c(c1O)C(=O)C[C@@H](c1ccc(O)cc1)O2)CC,HeLa,"cell growth or viability, MTT",,"100 µM, 48 h",inhibition,99.5%
COc1ccc(Nc2cnnc3cc(-c4cnc(N5CCCN(C)CC5)nc4)ccc23)nc1,Leishmania major,parasite growth,,"intracellular, amastigote",EC50,> 23 µM
CCC(=CCc1c(O)cc2c(c1O)C(=O)C[C@@H](c1ccccc1O)O2)CC,HeLa,"cell growth or viability, MTT",,"30 µM, 48 h",inhibition,9.27%
CNC(=S)NN=Cc1ccc(O)c(OC)c1,Leishmania major,parasite growth,J774.A1,"72 h, intracellular, amastigote",IC50,112 µM
CC[C@H]1OC(=O)[C@H](C)[C@@H](O[C@H]2C[C@@](C)(OC)[C@@H](O)[C@H](C)O2)[C@H](C)[C@@H](O[C@@H]2O[C@H](C)C[C@H](N(C)C)[C@H]2O)[C@](C)(O)C[C@@H](C)/C(=N\OCOCCOC)[C@H](C)[C@@H](O)[C@]1(C)O,Enterococcus faecalis,microbial growth,,clinical isolate,MIC90,> 128 µg/mL
COc1ccc(Nc2cnnc3cc(-c4cnc(N5CCN(C)CC5)nc4)ccc23)cc1Cl,Leishmania major,parasite growth,,"intracellular, amastigote",EC50,> 2.2 µM
COc1c(N2C[C@@H]3CCCN[C@@H]3C2)c(F)cc2c(=O)c(C(=O)O)cn(C3CC3)c12,Enterococcus faecalis,"microbial growth, broth dilution",,clinical isolate,MIC50,0.5 µg/mL
C[C@@H]1[C@H](O)[C@@H](C)/C=C/C=C/C=C/C=C/C=C/C=C/C=C/[C@H](O[C@@H]2O[C@H](C)[C@@H](O)[C@H](N)[C@@H]2O)C[C@@H]2O[C@](O)(C[C@@H](O)C[C@@H](O)[C@H](O)CC[C@@H](O)C[C@@H](O)CC(=O)O[C@H]1C)C[C@H](O)[C@H]2C(=O)O,Leishmania major,"parasite growth, MTT",,"72 h, promastigote",IC50,9.6 µM
